Data from publication PMC9924909 (Brain, 2022).
Entries after “also recorded” stand apart in the source; their conditions may differ.

How the values were obtained:
Assay type in all cases: in vivo, human
ceramide = assay: Ceramide in CSF; conditions: baseline and throughout the study
Procedure, shortened: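 Exploratory CSF biomarkers quantified in CSF taken by lumbar puncture at baseline and Weeks 1, 4, 26 and 52. Adults with GD3 received oral test compound 15 mg once daily plus maintenance IV enzyme replacement for 52 weeks.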

adults with GD3 [1] = assay: Ataxia, Scale for Assessment and Rating of Ataxia
adults with GD3 [2] = assay: Vineland Adaptive Behavior Scale II; conditions: over 1 year of venglustat treatment
adults with GD3 [3] = assay: Resting functional MRI connectivity
Procedure, shortened: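 Resting-state BOLD fMRI at baseline, Week 26 and Week 52, analysed centrally and blinded. Regions of interest came from FreeSurfer segmentation masks, using parcellation of the baseline high-resolution 3D-T1 image. Full and partial connectivity were computed between resting-state networks 1, 2, 3, 6, 7 and 8 using published template maps.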

CC(C)(NC(=O)O[C@@H]1CN2CCC1CC2)c1csc(-c2ccc(F)cc2)n1 [Venglustat]
ceramide concentrations in CSF (ceramide): within reference ranges
total modified SARA score at Week 52, mean (adults with GD3 [1]; 11 patients, baseline mean 2.68, scale 0–32): 1.55
total modified SARA score, mean change from baseline (adults with GD3 [1]; Week 52, 95% CI: −2.06 to −0.21): −1.14 points
patients with slightly improved total modified SARA score (adults with GD3 [1]; baseline to Week 52, 11 patients): nine patients; also recorded: nine of 11
Vineland II domain scores over time (adults with GD3 [2]): deteriorated in all domains; also recorded: All domains decreased in normative score
functional connectivity relative to baseline (adults with GD3 [3]; Weeks 26 and 52, patients with venglustat exposure (fMRI Group A)): stronger connectivity
maximal increased correlation coefficient (adults with GD3 [3]; fMRI Group A (nine patients)): 0.19 ± 0.16
